According to ChEMBL document CHEMBL4304739, “Discovery of 3-(Indol-5-yl)-indazole Derivatives as Novel Myeloid Differentiation Protein 2/Toll-like Receptor 4 Antagonists for Treatment of Acute Lung Injury” (J Med Chem, 2019):
Active and inactive are the calls of the source. No cut-off for these calls is given here.

Tests used:
[1] = biological target: Myeloid differentiation primary response protein MyD88 (Homo sapiens) (UniProt Q99836); assay: Binding affinity to recombinant MyD88 (unknown origin) by surface plasmon resonance analysis
Mus musculus [2] = assay: Antiinflammatory activity in LPS-induced C57BL/6 mouse model of acute lung injury assessed as suppression of neutrophil lung infiltration by measuring reduction in MPO activity at 5 to 10 mg/kg, iv pretreated for 15 mins followed by LPS stimulation and measured after 6 hrs; format: functional, organism-based
Outline: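 Male C57BL/6 mice (18−22 g; n=8 per group). Compound in 0.1% CMC-Na given by tail vein injection 15 min before intraperitoneal LPS (20 mg/kg); controls received saline. Mice were sacrificed 6 h after LPS, and serum and lung tissue were collected.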

Mus musculus [3] = assay: Antiinflammatory activity in LPS-induced C57BL/6 mouse model of acute lung injury assessed as reduction in IL33 mRNA level at 10 mg/kg, iv pretreated for 15 mins followed by LPS stimulation and measured after 6 hrs by SYBR green staining-based qRT-PCR analysis; format: functional, organism-based
Outline: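 Total lung RNA extracted, with DNase I removal of residual DNA. Quantitative PCR with mouse gene primers; each gene normalized to β-actin. C57BL/6 mice given compound iv 15 min before intraperitoneal LPS (20 mg/kg) and killed at 6 h.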

[4] = biological target: Atypical kinase COQ8A, mitochondrial (Homo sapiens) (UniProt Q8NI60); assay: Inhibition of wild-type human […] length ADCK3 (M280 to Q647 residues) expressed in bacterial expression system at 1 uM by Kinomescan method
Outline: (§1)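 KINOMEscan competition binding screen at 1 μM compound. Results reported as % of control = (test − positive control)/(DMSO negative control − positive control) × 100, where lower values mean stronger hits.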

[5] = biological target: Aurora kinase B (Homo sapiens) (UniProt Q96GD4); assay: Inhibition of wild-type human partial length AURKB (D25 to A303 residues) expressed in mammalian expression system at 1 uM by Kinomescan method
Aurora kinase B (Homo sapiens), sequence (Q96GD4 whole entry, the tested form may be a part): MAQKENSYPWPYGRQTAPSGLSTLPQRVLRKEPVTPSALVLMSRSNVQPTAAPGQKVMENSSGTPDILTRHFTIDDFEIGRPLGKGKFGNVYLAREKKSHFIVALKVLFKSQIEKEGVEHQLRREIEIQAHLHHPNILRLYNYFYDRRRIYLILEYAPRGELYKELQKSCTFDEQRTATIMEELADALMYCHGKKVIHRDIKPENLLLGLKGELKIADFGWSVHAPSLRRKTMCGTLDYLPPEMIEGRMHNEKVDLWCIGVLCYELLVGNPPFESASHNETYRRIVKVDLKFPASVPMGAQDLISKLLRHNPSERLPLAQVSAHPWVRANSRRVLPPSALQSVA
Outline: (§2)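 Binding-competition screen on the KINOMEscan platform, run by the provider, with the test compound at 1 μM. Readout is percent of control: (test signal − positive control signal)/(negative control signal − positive control signal) × 100. The DMSO negative control is set as 100% Ctrl and a control compound as 0% Ctrl. Lower values mean stronger hits.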

[6] = biological target: Tyrosine-protein kinase receptor UFO (Homo sapiens) (UniProt P30530); assay: Inhibition of wild-type human partial length AXL (R497 to Y821 residues) expressed in bacterial expression system at 1 uM by Kinomescan method; outline: as §2
[7] = biological target: Serine/threonine-protein kinase B-raf (Homo sapiens) (UniProt P15056); assay: Inhibition of wild-type human partial length BRAF (S429 to E741 residues) expressed in mammalian expression system at 1 uM by Kinomescan method; outline: as §2
Serine/threonine-protein kinase B-raf (Homo sapiens), sequence (P15056 whole entry, the tested form may be a part): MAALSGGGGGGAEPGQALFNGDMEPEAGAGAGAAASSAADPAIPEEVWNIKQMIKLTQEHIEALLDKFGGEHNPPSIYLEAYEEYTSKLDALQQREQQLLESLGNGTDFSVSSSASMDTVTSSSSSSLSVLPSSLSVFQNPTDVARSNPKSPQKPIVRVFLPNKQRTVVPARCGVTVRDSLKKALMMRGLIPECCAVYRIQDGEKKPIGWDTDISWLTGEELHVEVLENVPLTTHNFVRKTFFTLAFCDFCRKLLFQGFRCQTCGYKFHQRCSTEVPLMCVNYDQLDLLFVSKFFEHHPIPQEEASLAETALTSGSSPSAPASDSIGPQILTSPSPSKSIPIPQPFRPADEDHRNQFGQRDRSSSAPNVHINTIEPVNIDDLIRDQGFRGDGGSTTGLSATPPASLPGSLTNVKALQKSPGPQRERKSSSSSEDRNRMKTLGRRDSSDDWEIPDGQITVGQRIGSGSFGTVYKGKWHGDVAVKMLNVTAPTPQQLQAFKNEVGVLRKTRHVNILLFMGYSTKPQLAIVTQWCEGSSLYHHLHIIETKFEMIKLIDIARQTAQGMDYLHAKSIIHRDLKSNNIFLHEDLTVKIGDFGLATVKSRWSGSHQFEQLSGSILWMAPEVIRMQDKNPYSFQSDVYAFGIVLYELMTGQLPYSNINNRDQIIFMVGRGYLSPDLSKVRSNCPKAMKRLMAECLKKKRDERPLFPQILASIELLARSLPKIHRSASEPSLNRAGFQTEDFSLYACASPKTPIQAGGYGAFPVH

[8] = biological target: Tyrosine-protein kinase BTK (Homo sapiens) (UniProt Q06187); assay: Inhibition of wild-type human full length BTK (M1 to S659 residues) expressed in mammalian expression system at 1 uM by Kinomescan method; outline: as §1
[9] = biological target: Casein kinase I isoform gamma-1 (Homo sapiens) (UniProt Q9HCP0); assay: Inhibition of wild-type human partial length CSNK1G1 (T15 to S353 residues) expressed in bacterial expression system at 1 uM by Kinomescan method; outline: as §2
Casein kinase I isoform gamma-1 (Homo sapiens), sequence (Q9HCP0 whole entry, looked up, the tested form may be a part, canonical isoform): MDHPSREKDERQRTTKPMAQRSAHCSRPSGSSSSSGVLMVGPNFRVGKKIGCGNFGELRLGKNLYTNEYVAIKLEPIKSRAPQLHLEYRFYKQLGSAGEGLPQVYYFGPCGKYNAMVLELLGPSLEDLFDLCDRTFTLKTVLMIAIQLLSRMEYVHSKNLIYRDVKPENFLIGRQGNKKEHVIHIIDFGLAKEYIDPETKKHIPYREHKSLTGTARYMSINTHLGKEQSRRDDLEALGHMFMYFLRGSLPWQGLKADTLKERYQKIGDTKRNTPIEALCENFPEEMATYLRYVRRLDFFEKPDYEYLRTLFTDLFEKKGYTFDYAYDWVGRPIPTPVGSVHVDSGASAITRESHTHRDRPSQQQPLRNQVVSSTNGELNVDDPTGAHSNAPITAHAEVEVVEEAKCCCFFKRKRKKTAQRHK

[10] = biological target: Fibroblast growth factor receptor 2 (Homo sapiens) (UniProt P21802); assay: Inhibition of wild-type human partial length FGFR2 (D457 to E769 residues) expressed in bacterial expression system at 1 uM by Kinomescan method; outline: as §2
Fibroblast growth factor receptor 2 (Homo sapiens), sequence (P21802 22-821 limits assumed): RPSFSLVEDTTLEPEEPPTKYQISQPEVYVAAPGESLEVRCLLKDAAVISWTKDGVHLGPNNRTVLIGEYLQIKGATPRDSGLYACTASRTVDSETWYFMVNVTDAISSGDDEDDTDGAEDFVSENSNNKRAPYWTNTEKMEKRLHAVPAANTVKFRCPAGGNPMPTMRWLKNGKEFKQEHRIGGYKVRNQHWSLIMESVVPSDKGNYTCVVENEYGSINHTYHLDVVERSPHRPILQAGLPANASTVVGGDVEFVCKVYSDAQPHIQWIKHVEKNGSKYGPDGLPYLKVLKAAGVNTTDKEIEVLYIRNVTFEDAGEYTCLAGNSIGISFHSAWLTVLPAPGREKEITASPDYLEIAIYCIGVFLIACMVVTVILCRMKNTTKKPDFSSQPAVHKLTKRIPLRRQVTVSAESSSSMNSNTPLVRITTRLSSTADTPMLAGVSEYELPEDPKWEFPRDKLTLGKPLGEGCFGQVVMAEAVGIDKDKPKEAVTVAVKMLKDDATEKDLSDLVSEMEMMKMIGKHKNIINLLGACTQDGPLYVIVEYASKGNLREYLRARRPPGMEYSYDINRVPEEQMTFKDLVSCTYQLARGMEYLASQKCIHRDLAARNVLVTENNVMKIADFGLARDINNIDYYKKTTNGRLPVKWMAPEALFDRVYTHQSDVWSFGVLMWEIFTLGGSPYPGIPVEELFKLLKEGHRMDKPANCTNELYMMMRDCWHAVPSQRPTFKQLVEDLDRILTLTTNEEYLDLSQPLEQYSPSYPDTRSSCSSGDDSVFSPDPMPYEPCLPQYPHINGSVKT

[11] = biological target: Insulin receptor (Homo sapiens) (UniProt P06213); assay: Inhibition of wild-type human partial length INSR (P997 to E1318 residues) expressed in mammalian expression system at 1 uM by Kinomescan method; outline: as §2
[12] = biological target: Mitogen-activated protein kinase 9 (Homo sapiens) (UniProt P45984); assay: Inhibition of wild-type human full length JNK2 (M1 to Q382 residues) expressed in mammalian expression system at 1 uM by Kinomescan method; outline: as §1
[13] = test system: Mast/stem cell growth factor receptor Kit (Homo sapiens), P10721 [V559D,T670I]; assay: Inhibition of human partial length KIT V559D/T670I double mutant (Y545 to D952 residues) expressed in bacterial expression system at 1 uM by Kinomescan method
Outline: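 KINOMEscan competition binding panel (98 kinases) run by the provider, compound screened once at 1 μM. Read-out is percent of control: [(test signal − positive control signal)/(negative control signal − positive control signal)] × 100. DMSO negative control sets 100% Ctrl and a control compound sets 0% Ctrl; lower values mean stronger hits.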

[14] = biological target: MAP kinase-interacting serine/threonine-protein kinase 2 (Homo sapiens) (UniProt Q9HBH9); assay: Inhibition of wild-type human partial length MKNK2 (G63 to S388 residues) expressed in mammalian expression system at 1 uM by Kinomescan method; outline: as §2
[15] = biological target: Serine/threonine-protein kinase PAK 1 (Homo sapiens) (UniProt Q13153); assay: Inhibition of wild-type human partial length PAK1 (S149 to H545 residues) expressed in bacterial expression system at 1 uM by Kinomescan method; outline: as §2
[16] = biological target: Serine/threonine-protein kinase PAK 2 (Homo sapiens) (UniProt Q13177); assay: Inhibition of wild-type human partial length PAK2 (P151 to R525 residues) expressed in bacterial expression system at 1 uM by Kinomescan method; outline: as §2
Serine/threonine-protein kinase PAK 2 (Homo sapiens), sequence (Q13177 whole entry, the tested form may be a part): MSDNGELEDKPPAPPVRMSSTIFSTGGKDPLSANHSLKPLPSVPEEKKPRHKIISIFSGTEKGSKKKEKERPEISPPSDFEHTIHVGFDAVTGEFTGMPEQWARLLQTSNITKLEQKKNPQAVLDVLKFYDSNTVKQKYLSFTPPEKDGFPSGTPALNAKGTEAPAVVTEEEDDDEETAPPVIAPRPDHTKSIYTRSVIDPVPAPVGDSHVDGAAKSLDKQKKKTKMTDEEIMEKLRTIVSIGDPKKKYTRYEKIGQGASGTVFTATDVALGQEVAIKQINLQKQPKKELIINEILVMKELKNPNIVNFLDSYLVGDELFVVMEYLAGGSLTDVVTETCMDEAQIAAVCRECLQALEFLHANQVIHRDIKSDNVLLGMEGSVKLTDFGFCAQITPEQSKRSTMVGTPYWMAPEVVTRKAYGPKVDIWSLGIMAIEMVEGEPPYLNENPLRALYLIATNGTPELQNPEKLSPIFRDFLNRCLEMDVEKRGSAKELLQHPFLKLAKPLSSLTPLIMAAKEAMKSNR

[17] = biological target: Platelet-derived growth factor receptor alpha (Homo sapiens) (UniProt P16234); assay: Inhibition of wild-type human partial length PDGFRA (V575 to D1002 residues) expressed in mammalian expression system at 1 uM by Kinomescan method; outline: as §2
[18] = biological target: Protein kinase C epsilon type (Homo sapiens) (UniProt Q02156); assay: Inhibition of wild-type human partial length PRKCE (A378 to P737 residues) expressed in mammalian expression system at 1 uM by Kinomescan method; outline: as §2
[19] = biological target: Rho-associated protein kinase 2 (Homo sapiens) (UniProt O75116); assay: Inhibition of wild-type human partial length ROCK2 (M1 to T431 residues) expressed in mammalian expression system at 1 uM by Kinomescan method; outline: as §2
[20] = biological target: Ribosomal protein S6 kinase alpha-3 (Homo sapiens) (UniProt P51812); assay: Inhibition of wild-type human partial length N-terminal RSK2 kinase domain 1 (M1 to D394 residues) expressed in mammalian expression system at 1 uM by Kinomescan method; outline: as §2
Ribosomal protein S6 kinase alpha-3 (Homo sapiens), sequence (P51812 whole entry, the tested form may be a part): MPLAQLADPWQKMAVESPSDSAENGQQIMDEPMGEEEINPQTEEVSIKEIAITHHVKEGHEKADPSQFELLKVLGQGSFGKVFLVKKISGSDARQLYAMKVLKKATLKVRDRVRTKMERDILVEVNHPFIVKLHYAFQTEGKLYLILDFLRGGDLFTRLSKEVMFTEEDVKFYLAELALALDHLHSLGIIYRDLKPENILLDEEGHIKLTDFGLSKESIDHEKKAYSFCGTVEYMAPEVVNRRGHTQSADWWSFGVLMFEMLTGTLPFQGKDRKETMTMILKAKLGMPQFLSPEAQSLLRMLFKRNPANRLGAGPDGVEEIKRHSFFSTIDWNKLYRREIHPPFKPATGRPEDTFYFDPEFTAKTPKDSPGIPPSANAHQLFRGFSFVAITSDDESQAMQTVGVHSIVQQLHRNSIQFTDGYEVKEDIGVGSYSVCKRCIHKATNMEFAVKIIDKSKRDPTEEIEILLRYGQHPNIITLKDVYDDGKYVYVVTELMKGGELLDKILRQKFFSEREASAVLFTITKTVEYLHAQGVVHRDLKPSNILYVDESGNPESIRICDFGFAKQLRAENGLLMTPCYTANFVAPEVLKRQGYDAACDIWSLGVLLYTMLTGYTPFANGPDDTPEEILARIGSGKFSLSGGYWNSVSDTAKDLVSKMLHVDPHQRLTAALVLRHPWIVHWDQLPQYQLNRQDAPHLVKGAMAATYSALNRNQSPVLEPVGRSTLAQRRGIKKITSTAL

[21] = biological target: Non-receptor tyrosine-protein kinase TYK2 (Homo sapiens) (UniProt P29597); assay: Inhibition of wild-type human partial length TYK2 JH1 catalytic domain (V877 to C1187 residues) expressed in mammalian expression system at 1 uM by Kinomescan method
Non-receptor tyrosine-protein kinase TYK2 (Homo sapiens), sequence (P29597 whole entry, the tested form may be a part): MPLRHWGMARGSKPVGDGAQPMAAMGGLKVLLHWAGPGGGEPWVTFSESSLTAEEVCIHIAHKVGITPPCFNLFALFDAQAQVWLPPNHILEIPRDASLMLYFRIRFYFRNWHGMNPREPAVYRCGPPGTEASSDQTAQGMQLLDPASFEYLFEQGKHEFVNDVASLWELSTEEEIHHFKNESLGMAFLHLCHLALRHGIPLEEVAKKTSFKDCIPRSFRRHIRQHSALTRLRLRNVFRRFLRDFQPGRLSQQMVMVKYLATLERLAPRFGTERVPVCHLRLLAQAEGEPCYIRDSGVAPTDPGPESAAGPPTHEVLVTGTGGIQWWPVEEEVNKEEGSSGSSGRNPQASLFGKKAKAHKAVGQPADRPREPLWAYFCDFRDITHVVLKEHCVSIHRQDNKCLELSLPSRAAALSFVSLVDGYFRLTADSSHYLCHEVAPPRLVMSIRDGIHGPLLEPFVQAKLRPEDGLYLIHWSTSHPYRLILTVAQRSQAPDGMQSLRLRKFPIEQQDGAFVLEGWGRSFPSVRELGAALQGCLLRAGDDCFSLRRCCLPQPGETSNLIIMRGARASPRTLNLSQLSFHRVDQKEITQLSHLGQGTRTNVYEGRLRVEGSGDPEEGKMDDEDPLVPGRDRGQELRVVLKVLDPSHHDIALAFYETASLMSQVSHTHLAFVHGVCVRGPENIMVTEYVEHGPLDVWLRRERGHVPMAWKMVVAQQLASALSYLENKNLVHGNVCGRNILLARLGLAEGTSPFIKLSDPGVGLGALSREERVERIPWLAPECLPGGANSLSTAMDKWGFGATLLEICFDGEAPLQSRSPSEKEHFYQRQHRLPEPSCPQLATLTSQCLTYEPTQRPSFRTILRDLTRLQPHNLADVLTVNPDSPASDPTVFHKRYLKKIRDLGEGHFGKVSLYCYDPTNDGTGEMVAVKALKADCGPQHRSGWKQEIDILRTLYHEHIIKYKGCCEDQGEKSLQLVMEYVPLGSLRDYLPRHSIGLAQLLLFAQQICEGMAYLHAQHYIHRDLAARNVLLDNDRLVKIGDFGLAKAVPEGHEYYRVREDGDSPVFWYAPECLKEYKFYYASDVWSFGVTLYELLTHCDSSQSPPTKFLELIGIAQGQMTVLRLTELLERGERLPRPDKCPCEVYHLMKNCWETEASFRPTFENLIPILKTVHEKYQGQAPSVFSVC
Outline: (§3)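 Single-concentration screen at 1 μM on the KINOMEscan panel (98 kinases), run by the platform provider. Results are given as percent of control: % Ctrl = [(test signal − positive control signal)/(negative control signal − positive control signal)] × 100. DMSO serves as negative control (100% Ctrl) and a control compound as positive control (0% Ctrl). Lower values mean stronger binding hits.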

[22] = biological target: Serine/threonine-protein kinase ULK2 (Homo sapiens) (UniProt Q8IYT8); assay: Inhibition of wild-type human partial length ULK2 (M1 to S301 residues) expressed in mammalian expression system at 1 uM by Kinomescan method; outline: as §3

## O=C(Nc1ccc2[nH]nc(-c3ccc4[nH]ccc4c3)c2c1)c1c(Cl)cccc1Cl
[1]
  Activity: inactive
Mus musculus [2]
  Activity: Active
Mus musculus [3]
  Activity: Active
[4]
  inhibition: inactive
[5]
  inhibition: inactive
[6]
  inhibition: inactive
[7]
  inhibition: inactive
[8]
  inhibition: inactive
[9]
  inhibition: inactive
[10]
  inhibition: inactive
[11]
  inhibition: inactive
[12]
  inhibition: inactive
[13]
  inhibition: inactive
[14]
  inhibition: inactive
[15]
  inhibition: inactive
[16]
  inhibition: inactive
[17]
  inhibition: inactive
[18]
  inhibition: inactive
[19]
  inhibition: inactive
[20]
  inhibition: inactive
[21]
  inhibition: inactive
[22]
  inhibition: inactive
